For one compound, Activity results are on record in ChEMBL document CHEMBL5030505, “Assessment of NR4A Ligands That Directly Bind and Modulate the Orphan Nuclear Receptor Nurr1” (J Med Chem, 2020).

What all share (type): cell-based
For one series, the system named is SK-N-BE(2). The series is described as follows: Cytotoxicity in human SKNBE2 cells assessed as reduction in cell viability at 0.01 to 100 uM incubated for 18 hrs by Cell Titer-Glo assay. Conditions: dose 0.01-100 µM. A digest of the protocol: (§1)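 Cells seeded at 1.5 million per 10-cm dish. Next day they were replated at 10,000 cells/well and rested 4 h. Ligand or vehicle (water, ethanol or DMSO, by ligand) was added in dose-response format in quadruplicate. After 18 h, viability was read by CellTiter-Glo luminescence. Data are mean ± s.e.m., generally representative of 2 independent experiments. One-way ANOVA versus vehicle.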
(In ATP-based viability assays light output follows the ATP content of the culture.)

The test system of series [1] is PC-12. The series is described as follows: Cytotoxicity in rat PC-12 cells assessed as reduction in cell viability at 0.01 to 100 uM incubated for 18 hrs by Cell Titer-Glo assay. The settings on record: pc-12, 18 h, dose 0.01-100 µM. In outline:
as §1

The subject of another series is HEK-293T. In words: Cytotoxicity in human HEK293T cells assessed as reduction in cell viability at 0.01 to 100 uM incubated for 18 hrs by Cell Titer-Glo assay. Conditions: dose 0.01-100 µM. In outline:
as §1

Series [2] concerns PC-12. In words: Modulation of Gal4-fused VP16 expressed in PC12 cells co-transfected with UAS repoter gene assessed as increase in luciferase activity at 0.01 to 100 uM incubated for 18 hrs by luciferase reporter gene assay. Conditions: Human alphaherpesvirus 2, filed as modulator, dose 0.01-100 µM. In outline: (§2)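 Cells in 10-cm dishes were transfected with Gal4-VP16 expression plasmid (2 μg) plus 5xUAS-luciferase reporter (2 μg) for 18 h. They were replated at 10,000 cells/well for 4 h, then given ligand or vehicle (water, ethanol or DMSO) in quadruplicate for 18 h. Luciferase was read with Britelite Plus. Fold change is versus vehicle-treated cells, with one-way ANOVA versus vehicle.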
(In a reporter assay the amount or activity of a reporter protein is the signal.)

A further series has as its system HEK293T. In words: Modulation of Gal4-fused VP16 expressed in HEK293T cells co-transfected with UAS repoter gene assessed as increase in luciferase activity at 0.01 to 100 uM incubated for 18 hrs by luciferase reporter gene assay. Conditions: Human alphaherpesvirus 2, filed as modulator, dose 0.01-100 µM. In outline:
as §2

For series [3], the target named is Nuclear receptor subfamily 4 group A member 2 (Homo sapiens) (UniProt P43354). The series is described as follows: Modulation of full length human Nurr1 expressed in SKNBE(2) cells co-transfected with RXRalpha and luciferase reporter plasmid harboring NurRE response element assessed as increase in luciferase activity at 100 uM incubated for 18 hrs by luciferase reporter gene assay. The settings on record: SKNBE2, filed as modulator. A digest of the protocol: (§3)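 SK-N-BE(2)-C cells were kept in 1:1 EMEM/F12 with 10% FBS at 37°C and 5% CO2. They were cotransfected with full-length Nurr1 (1 μg), full-length RXRα (1 μg) and 3xNBRE- or 3xNurRE-luc reporter (6 μg) for 18 h, replated at 10,000 cells/well for 4 h, and then treated with ligand or vehicle in quadruplicate for 18 h. The readout was luciferase luminescence as fold over vehicle, reported as mean ± s.e.m. (n=4) from 2 independent experiments, one-way ANOVA.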
Nuclear receptor subfamily 4 group A member 2 (Homo sapiens), sequence (P43354 whole entry): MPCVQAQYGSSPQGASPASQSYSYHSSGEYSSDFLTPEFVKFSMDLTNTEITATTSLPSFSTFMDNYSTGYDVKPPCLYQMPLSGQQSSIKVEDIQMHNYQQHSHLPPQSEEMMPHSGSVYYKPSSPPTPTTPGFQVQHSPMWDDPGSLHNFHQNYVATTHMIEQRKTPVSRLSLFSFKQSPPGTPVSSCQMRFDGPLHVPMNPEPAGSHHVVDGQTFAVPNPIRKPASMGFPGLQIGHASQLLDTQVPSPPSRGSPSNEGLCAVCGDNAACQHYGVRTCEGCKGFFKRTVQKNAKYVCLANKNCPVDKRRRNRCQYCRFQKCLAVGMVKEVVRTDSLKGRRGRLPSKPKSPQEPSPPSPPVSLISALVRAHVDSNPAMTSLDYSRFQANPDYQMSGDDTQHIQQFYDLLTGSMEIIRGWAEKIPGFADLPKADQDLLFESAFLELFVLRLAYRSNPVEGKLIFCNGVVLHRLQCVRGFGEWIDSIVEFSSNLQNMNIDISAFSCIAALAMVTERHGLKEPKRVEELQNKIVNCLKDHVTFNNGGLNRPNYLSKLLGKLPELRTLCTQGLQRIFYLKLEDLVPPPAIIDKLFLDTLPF

For series [4] the target is unchanged. In words: Modulation of full length human Nurr1 expressed in SKNBE(2) cells co-transfected with RXRalpha and luciferase reporter plasmid harboring NBRE response element assessed as increase in luciferase activity at 100 uM incubated for 18 hrs by luciferase reporter gene assay. The settings on record: SKNBE2, filed as modulator. In outline:
as §3

Series [5] has the same target. The series is described as follows: Modulation of full length human Nurr1 expressed in PC12 cells co-transfected with RXRalpha and luciferase reporter plasmid harboring NurRE response element assessed as increase in luciferase activity at 100 uM incubated for 18 hrs by luciferase reporter gene assay. The settings on record: PC-12, filed as modulator. A digest of the protocol: (§4)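 PC12 cells were grown at 37°C and 5% CO2 in […] medium with 15% horse serum and 2.5% FBS. They were transfected with full-length Nurr1 (1 μg) plus full-length RXRα (1 μg) and 3xNBRE- or 3xNurRE-luciferase reporter (6 μg) for 18 h, then replated at 10,000 cells/well for 4 h. Ligand or vehicle (water, ethanol or DMSO) was added in quadruplicate for 18 h. Luminescence was read as fold change over vehicle. Results are mean ± s.e.m., n=4, from 2 independent experiments, analysed by one-way ANOVA against vehicle.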

Series [6] has the same target. In words: Modulation of full length human Nurr1 expressed in HEK293T cells co-transfected with RXRalpha and luciferase reporter plasmid harboring NurRE response element assessed as increase in luciferase activity at 100 uM incubated for 18 hrs by luciferase reporter gene assay. Conditions: filed as modulator. A digest of the protocol: (§5)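 Full-length Nurr1 plasmid, alone (2 μg) or 1 μg plus full-length RXRα (1 μg), cotransfected with 3xNBRE- or 3xNurRE-luciferase reporter (6 μg) using Lipofectamine 2000, 18 h. Cells replated at 10,000/well for 4 h. Four ligand concentrations, or vehicle (water, ethanol or DMSO), added in quadruplicate for 18 h. Luciferase read. Fold change vs vehicle, mean ± s.e.m., one-way ANOVA vs vehicle.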

The target is the same in series [7]. In words: Modulation of full length human Nurr1 expressed in HEK293T cells co-transfected with RXRalpha and luciferase reporter plasmid harboring NBRE response element assessed as increase in luciferase activity at 100 uM incubated for 18 hrs by luciferase reporter gene assay. The settings on record: filed as modulator. A digest of the protocol: as §5
Series [8] has the same target. The series is described as follows: Modulation of full length human Nurr1 expressed in SKNBE(2) cells co-transfected with luciferase reporter plasmid harboring NurRE response element assessed as increase in luciferase activity at 100 uM incubated for 18 hrs by luciferase reporter gene assay. The settings on record: SKNBE2, filed as modulator.
Series [9] shares this target. The series is described as follows: Modulation of full length human Nurr1 expressed in SKNBE(2) cells co-transfected with luciferase reporter plasmid harboring NBRE response element assessed as increase in luciferase activity at 100 uM incubated for 18 hrs by luciferase reporter gene assay. The settings on record: SKNBE2, filed as modulator. In outline: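 Transfection of SK-N-BE(2)-C cells (1:1 EMEM/F12, 10% FBS, 37°C, 5% CO2) used full-length Nurr1 alone (2 μg, no RXRα) with 3xNBRE- or 3xNurRE-luciferase reporter (6 μg) for 18 h. Cells were replated at 10,000/well for 4 h, then exposed to ligand or vehicle in quadruplicate for 18 h. Luminescence was expressed as fold over vehicle, as mean ± s.e.m. (n=4) from 2 independent experiments, one-way ANOVA against vehicle.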

Series [10] has the same target. In words: Modulation of full length human Nurr1 expressed in PC12 cells co-transfected with luciferase reporter plasmid harboring NurRE response element assessed as increase in luciferase activity at 100 uM incubated for 18 hrs by luciferase reporter gene assay. Conditions: PC-12, filed as modulator. A digest of the protocol:
(§6)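 Here PC12 cells (FK-12 medium, 15% horse serum, 2.5% FBS, 37°C, 5% CO2) received full-length Nurr1 (2 μg) without RXRα, plus 3xNBRE- or 3xNurRE-luciferase reporter (6 μg), for 18 h. Cells were replated at 10,000/well for 4 h, then treated with ligand or vehicle in quadruplicate for 18 h. Luciferase luminescence was normalized to vehicle-treated cells. Results are mean ± s.e.m. (n=4) from 2 independent experiments, with one-way ANOVA against vehicle.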

For series [11] the target is unchanged. In words: Modulation of full length human Nurr1 expressed in PC12 cells co-transfected with luciferase reporter plasmid harboring NBRE response element assessed as increase in luciferase activity at 100 uM incubated for 18 hrs by luciferase reporter gene assay. Conditions: PC-12, filed as modulator. A digest of the protocol: as §6
For series [12] the target is unchanged. In words: Modulation of full length human Nurr1 expressed in HEK293T cells co-transfected with luciferase reporter plasmid harboring NurRE response element assessed as increase in luciferase activity at 100 uM incubated for 18 hrs by luciferase reporter gene assay. Conditions: filed as modulator. A digest of the protocol: as §5
Series [13] has the same target. In words: Modulation of full length human Nurr1 expressed in HEK293T cells co-transfected with luciferase reporter plasmid harboring NBRE response element assessed as increase in luciferase activity at 100 uM incubated for 18 hrs by luciferase reporter gene assay. The settings on record: filed as modulator. A digest of the protocol: as §5
For series [14] the target is unchanged. In words: Modulation of full length human Nurr1 expressed in PC12 cells co-transfected with RXRalpha and luciferase reporter plasmid harboring NBRE response element assessed as increase in luciferase activity at 100 uM incubated for 18 hrs by luciferase reporter gene assay. Conditions: PC-12, filed as modulator. A digest of the protocol: as §4

Structures are written as SMILES. Active and inactive are the calls of the source. No cut-off for these calls is given here.

With `COCCOCc1ccc(-c2cc3onc(-c4ccccc4)c3c(=O)n2C)cc1`, the Activity entry with SK-N-BE(2), in the series with PC-12 [1] and in the series on HEK-293T was “Non-Toxic” in each case. Moreover, the outcome (in the series with PC-12 [2]; with HEK293T; in series [3]; in series [4]; in [5]; in series [6]) was Active. Further, the result in series [7], in series [8], in series [9], in series [10], in [11] and in [12] was Active. For the same compound, the result in series [13] and in series [14] was Active.
